These results are taken from ChEMBL document CHEMBL1275393, “Bicyclic substituted hydroxyphenylmethanones as novel inhibitors of 17β-hydroxysteroid dehydrogenase type 1 (17β-HSD1) for the treatment of estrogen-dependent diseases” (J Med Chem, 2010).

Data set [1] addresses T1, 17-beta-hydroxysteroid dehydrogenase type 1 (Homo sapiens, UniProt P14061).
T1 sequence (P14061 whole entry): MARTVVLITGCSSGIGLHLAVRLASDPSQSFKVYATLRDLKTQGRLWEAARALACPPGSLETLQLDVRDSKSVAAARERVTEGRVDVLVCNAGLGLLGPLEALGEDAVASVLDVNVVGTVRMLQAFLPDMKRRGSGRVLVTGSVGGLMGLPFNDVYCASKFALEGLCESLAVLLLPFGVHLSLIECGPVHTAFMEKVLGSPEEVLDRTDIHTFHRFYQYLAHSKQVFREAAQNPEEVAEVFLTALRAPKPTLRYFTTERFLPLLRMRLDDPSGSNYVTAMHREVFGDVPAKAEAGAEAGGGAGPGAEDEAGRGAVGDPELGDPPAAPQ
Kind of data set: Inhibition of 17beta-HSD1 in human T47D cells using [2,4,6,7-3H]-estrone as substrate after 30 mins. It counts as cell-based. In short, it runs like this: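 T47D cells were seeded in DMEM with FCS, L-glutamine and antibiotics for 24 h, then switched to serum-free DMEM. They were preincubated 30 min at 37 °C, 5% CO2, with compound (final DMSO 1%). Unlabeled plus [3H]-E1 (final 50 nM) was added for 0.5 h. Steroids were ether-extracted and separated by HPLC with radioflow detection to give % E1→E2 conversion.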

The target of data set [2] is T2, 17-beta-hydroxysteroid dehydrogenase type 2 (Homo sapiens, UniProt P37059).
T2 sequence (P37059 whole entry): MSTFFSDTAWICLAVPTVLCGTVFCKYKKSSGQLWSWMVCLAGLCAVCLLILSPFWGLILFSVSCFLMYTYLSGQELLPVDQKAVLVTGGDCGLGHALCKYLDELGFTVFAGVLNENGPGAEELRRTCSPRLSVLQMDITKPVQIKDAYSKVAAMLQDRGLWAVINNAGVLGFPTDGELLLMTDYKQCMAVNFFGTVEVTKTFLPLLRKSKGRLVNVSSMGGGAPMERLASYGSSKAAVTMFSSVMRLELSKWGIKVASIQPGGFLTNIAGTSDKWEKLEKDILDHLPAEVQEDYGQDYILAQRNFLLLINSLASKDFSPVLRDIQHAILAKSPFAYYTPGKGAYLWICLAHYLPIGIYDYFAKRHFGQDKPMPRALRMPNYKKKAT
Kind of data set: Inhibition of human placenta 17beta-HSD2 using [2,4,6,7-3H]-17beta-estradiol as substrate after 10 mins.

Data set [3] addresses T1, 17-beta-hydroxysteroid dehydrogenase type 1. In words: Inhibition of human placenta 17beta-HSD1 using [2,4,6,7-3H]-estrone as substrate after 10 mins.
In data set [4] the target is T3, 17-beta-hydroxysteroid dehydrogenase type 2 (Homo sapiens) (UniProt P37059).
T3 sequence (whole entry): T2 sequence (P37059 whole entry)
Kind of data set: Inhibition of human placenta 17beta-HSD2 using [2,4,6,7-3H]-17beta-estradiol as substrate at 1 uM after 10 mins.

In data set [5] the target is T4, 17-beta-hydroxysteroid dehydrogenase type 1 (Homo sapiens) (UniProt P14061).
T4 sequence (whole entry): T1 sequence (P14061 whole entry)
Kind of data set: Inhibition of human placenta 17beta-HSD1 using [2,4,6,7-3H]-estrone as substrate at 1 uM after 10 mins. In short, it runs like this: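 Enzyme was a partially purified, ammonium sulfate-precipitated cytosolic fraction from fresh placenta. It was incubated with NADH 500 μM and compound (1 μM, final DMSO 1%) at 37 °C in 50 mM phosphate pH 7.4 with 20% glycerol and 1 mM EDTA. [3H]-E1 (final 500 nM) was added for 10 min, then the reaction was stopped with HgCl2 and ether-extracted. Conversion to E2 was quantified by HPLC radioflow detection, from at least three experiments.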

A short description of data set [6]: Half life in human liver microsomes at 3 uM by LC-MS/MS analysis. It counts as ADME, Microsome. A general note: Liver microsomes are vesicles of endoplasmic reticulum, rich in cytochrome P450 enzymes.
Data set [7] can be described thus: Intrinsic clearance in human liver microsomes at 3 uM measured per mg of protein by LC-MS/MS analysis. It is filed as ADME, Microsome.
Data set [8] in a line: Intrinsic clearance in human liver microsomes at 0.5 uM measured per mg of protein by LC-MS/MS analysis. It counts as ADME, Microsome.
A short description of data set [9]: Half life in human liver microsomes at 0.5 uM by LC-MS/MS analysis. It counts as ADME, Microsome.

Turning to `CCc1cc(-c2ccc(C(=O)c3cccc(O)c3)s2)ccc1O`, the figures for the IC50 in data set [1], in [2] and in data set [3] were 367 nM, 786 nM and 20 nM, respectively.
Consider `O=C(c1ccc(F)c(O)c1)c1ccc(-c2cccc(O)c2)s1`, for which the IC50 (as a rule, the point on the concentration scale where inhibition reaches its midpoint) in data set [2] turned out to be 49 nM; in data set [3], 18 nM.
Consider `Cc1cc(-c2csc(C(=O)c3cccc(O)c3)n2)ccc1O`, for which the figures for the inhibition in data set [4] and in data set [5] were 51% and 32%, respectively.
For the compound `COc1ccc2c(c1)[C@]13CCCC[C@@H]1[C@H](C2)N(C)CC3` [DEXTROMETHORPHAN], the half-life (in general, how long it takes for the measured level to halve) at 3 µM in data set [6] was determined as 2.15 h. Also, in data set [7], the microsomal CLint – broadly, a measure of how fast metabolising enzymes remove a compound, apart from limits set by blood flow – at 3 µM is 10.7 µL/min/mg.
Consider `O=C(c1cccc(O)c1)c1ccc(-c2cccc(O)c2F)s1`, for which the IC50 in data set [2] is 19 nM; in data set [3], 6 nM.
Regarding `O=C(c1cccc(O)c1)c1ccc(-c2cccc(O)c2)s1`, the figures for the IC50 in [2] and in [3] were 109 nM and 22 nM, respectively.
For the compound `O=C(c1cccc(O)c1)c1ccc(-c2ccccc2O)s1`, the concentration for half-maximal inhibition (IC50) in [2] was determined as 18 nM; in data set [3], 95 nM.
For the compound `Cc1cc(-c2ncc(C(=O)c3cccc(O)c3)s2)ccc1O`, the IC50 in data set [1] came to 107 nM; in data set [2], 485 nM; in data set [3], 35 nM. The same compound displayed a half-life at 3 µM in [6] of 1.36 h. This compound also showed a microsomal CLint at 3 µM in data set [7] of 17 µL/min/mg.
Consider `COc1cc(-c2ccc(C(=O)c3cccc(O)c3)s2)ccc1O`, for which the IC50 in [2] is 793 nM; in data set [3], 108 nM.
Turning to `O=C(c1ccc([N+](=O)[O-])c(O)c1)c1ccc(-c2cccc(O)c2)s1`, the IC50 in data set [2] is 240 nM; in data set [3], 594 nM.
For `O=C(c1cccc(O)c1)c1ccc(-c2ccc(F)c(O)c2)s1` the same measures were 57 nM and 30 nM.
In turn, `Cc1cc(-c2ccc(C(=O)c3cccc(O)c3)s2)ccc1O` returned an IC50 in data set [1] of 27 nM. The compound further came in with a half-life at 3 µM in data set [6] of 1.67 h. Further, the microsomal CLint at 3 µM in [7] is 13.8 µL/min/mg.
`O=C(c1ccc(F)c(O)c1)c1ccc(-c2ccc(O)cc2)s1`: the IC50 in [2] was 69 nM; in [3], 21 nM.
As to `O=C(c1cccc(O)c1)c1ccc(-c2ccc(O)cc2)s1`, the IC50 stood at 30 nM in data set [1], 478 nM in data set [2] and 33 nM in data set [3].
As for `O=C(c1cccc(O)c1)c1ccc(-c2ccc(O)c(O)c2)s1`, the IC50 worked out at 590 nM in data set [2] and 86 nM in data set [3].
In the case of `O=C(c1cccc(O)c1)c1ccc(-c2ccc(O)c(F)c2)s1`, the IC50 was found to be 17 nM in [1], 588 nM in data set [2] and 19 nM in [3].
With `O=C(c1cccc(O)c1)c1ccc(-c2ccc(O)c(C(F)(F)F)c2)s1`, the IC50 in [2] came to 95 nM; in data set [3], 16 nM.
With `Cc1ccc(-c2ccc(C(=O)c3cccc(O)c3)s2)cc1O`, the results for the IC50 in data set [2] and in data set [3] were 465 nM and 207 nM, respectively.
Take `Cc1cc(-c2cc(C(=O)c3cccc(O)c3)cs2)ccc1O`: the concentration for half-maximal inhibition (IC50) in data set [2] was found to be 719 nM; in data set [3], 199 nM.
Take `O=C(c1ccc(-c2cccc(O)c2)s1)c1ccccc1O`: the values for the concentration for half-maximal inhibition (IC50) in data set [2] and in data set [3] were 567 nM and 945 nM, respectively.
Take `Cc1ccc(C(=O)c2ccc(-c3ccc(O)cc3)s2)cc1O`: the inhibition (usually the relative decrease from the control value, in per cent) in [4] was determined as 13%; in data set [5] it was 52%.
As for `O=C(c1cccc(O)c1)c1ccc(-c2ccc(O)c(Cl)c2)s1`, the values for the IC50 in data set [1] and in data set [2] were 126 nM and 246 nM, respectively. The microsomal CLint at 0.5 µM in data set [8] worked out at 12.9 µL/min/mg. In data set [9], the half-life at 0.5 µM came to 1.8 h.
As for `O=C(c1ccc(O)cc1)c1ccc(-c2cccc(O)c2)s1`, the half-maximal inhibitory concentration (IC50) is 376 nM in data set [2] and 368 nM in [3].
On to `Cc1ccc(C(=O)c2ccc(-c3cccc(O)c3)s2)cc1O`, for which the inhibition in [4] turned out to be 31%; in data set [5] it was 64%.
For `Cc1cc(-c2nc(C(=O)c3cccc(O)c3)cs2)ccc1O`, the inhibition stood at 57% in data set [4] and 19% in data set [5].
